NF-kB expr up – raises NF-kB expression in human neuronal cells | NF-kB reporter expression; stronger effect = higher value | fold change at 12.5 µM | hit rate 1.6% among 190,000 | AID 1239; in the data active = fold change above about 3.3
STAT3 act – activators of IL-6 induced STAT3 signaling; hit rate 0.91% among 190,000; U3A cells, IL-6 STAT3-luciferase reporter, luminescence; 100% = signal with IL-6 EC80 alone; activation (% of control), % at 5.6 µM;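 active = activation above the screen-wide mean of compound activation plus 3 SD, cut at about 130% in these data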;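 also: 0% = background luminescence of wells with medium and substrate only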
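Material: STAT1-lacking human U3A cells, STAT3 luciferase reporter | Benchmarks: IL-6-only wells as 100% reference | Probe or stimulus: IL-6 (33 ng/mL) | Timing: Compound 1 h, then IL-6 6 h at 37 °C | Detection: Luminescence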
STAT1 act – STAT1 signaling activation | hit rate 2.6% among 200,000 | NIH 3T3 STAT1-luciferase reporter, IFN-gamma, luminescence; 100% = IFN-gamma alone, no compound | AID 932 | activation (% of control), % at 5.5 µM;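 active = activation above the screen-wide mean activation plus 3 SD, cut at about 130% in these data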;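 also: raw ratio to IFN-gamma control signal so 100% means no change and 0% no light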
STAT3 blocker – inhibitors of IL-6 induced STAT3 signaling; U3A cells, IL-6 STAT3-luciferase reporter, luminescence; host cell line lacks STAT1; inhibition, % at 5.5 µM; hit rate 0.89% among 190,000; AID 862;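 active = inhibition above the mean inhibition across all screened compounds plus 3 SD, cut at about 44% in these data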;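 also: 0% = DMSO only wells and 100% = 100 µM nifuroxazide control wells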
STAT1 inh – reduces IFN-gamma driven STAT1 reporter signal; hit rate 0.35% among 200,000; NIH 3T3 STAT1-luciferase reporter, luminescence; inhibition, % at 5.5 µM;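 active = inhibition above a set limit, the mean inhibition across all tested compounds plus 3 SD, cut at about 34% in these data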;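 also: 0% = IFN-gamma with DMSO and 100% = IFN-gamma with 300 µM nifuroxazide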
APP 5'UTR act – activates APP 5'UTR luciferase reporter; SH-SY5Y APP 5'UTR luciferase reporter, luminescence; zero percent = DMSO vehicle wells; activation, % at 2 µM; hit rate 1% among 190,000;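 active = activation above a set limit, based on mean plus 3 SD of controls, cut at about 140% in these data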
* marks the source's active call; other numbers are inactive results; . = no result shown. This is a sample that favours compounds with a hit; in the whole collection about 5.1% have one here.

SMILES | NF-kB expr up | STAT3 act | STAT1 act | STAT3 blocker | STAT1 inh | APP 5'UTR act
O=C(CSc1nc(-c2ccc(F)cc2)cs1)N1CCOCC1 | 1.9 | 85 | 129* | 21 | -30 | 31
O=C(Nc1ccc2c(c1)OCO2)c1c(F)c(F)c(F)c(F)c1F | 1.3 | 106 | 102 | -4 | 3 | 24
CC(C)N1CCN(Cc2ccc(-c3ccccc3Cl)o2)CC1CCO (stereo not given) | 1.2 | 93 | 93 | 13 | 6 | 6
COc1cccc2cc(-c3cn4cccc(C)c4n3)c(=O)oc12 | . | 105 | 136* | -3 | -39 | 57
Cc1c(/C(O)=C2/C(=O)C(=O)N(CCN3CCOCC3)C2c2ccccn2)cnn1-c1ccccc1 (stereo not given) | 0.45 | 25 | 17 | 88* | 90* | 15
CCC(Sc1nc2c(c(=O)n1CC)SC(C)C2)C(=O)OC (stereo not given) | 0.99 | 100 | 90 | 8 | 10 | -8
Cc1ccc(N=C2NC(=O)/C(=C\c3ccsc3)S2)c(C)c1 | 4.4* | 104 | 106 | -7 | -7 | -18
Cc1ccc(C2=NN(S(C)(=O)=O)C(c3cccs3)C2)cc1 (stereo not given) | 3.8* | 117 | 129* | -18 | -32 | 72
CN(CC(=O)NCc1ccncc1)S(=O)(=O)c1ccc(Cl)cc1 | 0.96 | 100 | 93 | 3 | 6 | 0
Cc1ccc(-c2nc3ccccc3[nH]2)s1 | 5.5* | 82 | 123 | 27 | -25 | 114
Cc1csc(NC(=O)c2ccc(OCC3CCCO3)cc2)n1 (stereo not given) | 4.8* | 51 | 44 | 61* | 60* | 160*
O=C(O)c1ccc2c(c1)C(=O)N(c1cccc(-c3nc4ccccc4s3)c1)C2=O | 1.5 | 88 | 130* | 18 | -34 | 36
Oc1[nH]c2ccccc2c1N=Nc1ccc(F)cc1 | 1.7 | 119 | 144* | -27 | -50 | 46
CC(=O)N1C(=O)CC(C)N(C(C)=O)c2ccc([N+](=O)[O-])cc21 (stereo not given) | 1 | 99 | 92 | -4 | 9 | 9
CCOn1c(SCC)nc2ccccc2c1=O | 1.8 | 115 | 94 | -12 | 7 | -10
O=C(Nc1cccnc1)c1ccc(NS(=O)(=O)c2cccc([N+](=O)[O-])c2)cc1 | 1 | 111 | 111 | -13 | -13 | -19
Cc1oc(-c2nc3ccccc3n2C)cc1C(=O)c1ccccc1 | 2.6 | 42 | 64 | 73* | 39* | 190*
O=C(O)c1c2c(nc3ccccc13)/C(=C/c1ccc(O)cc1)CC2 | 0.93 | 56 | 59 | 58* | 43* | 36
CC(=O)c1cnc2cc(-c3ccc(Cl)cc3)nn2c1C | 3.6* | 101 | 138* | 6 | -41 | 42
COc1ccc2c(c1OC)C(=O)N(c1ccc(C)cc1)C2=O | 1.4 | 103 | 129* | 6 | -31 | -8
Cc1ccc(C(=O)/C=C/Nc2ccccn2)cc1 | . | 12 | 24 | 109* | 84* | 115
CN(C)CCCN=c1cc(-c2ccccc2)oc2ccc(Cl)cc12 | 1.5 | 104 | 148* | -1 | -54 | 129
CC1(C)OC(=O)N(c2ccccc2)C12C=Cc1c(ccc3ccccc13)O2 (stereo not given) | 0.88 | 99 | 95 | 2 | 6 | 1
CN(CCc1ccccn1)C(=O)CCc1nnc(CCCc2ccccc2)o1 | 2.3 | 103 | 133* | -1 | -38 | 2
C=CCn1c(SC)nc2sc3c(c2c1=O)CCc1ccccc1-3 | 1.9 | 115 | 108 | -22 | -9 | 13
SMILES | NF-kB expr up | STAT3 act | STAT1 act | STAT3 blocker | STAT1 inh | APP 5'UTR act
Fc1ccc(OCc2nc(-c3cccs3)no2)cc1 | 2.4 | 105 | 140* | -1 | -45 | 88
COc1ccc(/C=C/C(=O)Nc2cc(F)ccc2C)cc1S(=O)(=O)N1CCOCC1 | 0.72 | 99 | 99 | 10 | 2 | 22
Cc1cccnc1NC1(C(F)(F)F)N=C2SCCN2C1=O (stereo not given) | 1.1 | 98 | 107 | 7 | -10 | -2
c1ccc(-c2cnc(CSc3nnc4ccccn34)o2)cc1 | 2.5 | 102 | 137* | 2 | -38 | 130
Cc1cccc(NC(=S)c2nc3ccccc3s2)c1 | 3.9* | 134* | 143* | -31 | -48 | 205*
Cc1ccc(NC(=O)c2ccc(OC(=S)N3CCOCC3)cc2)cc1 | 1.4 | 102 | 131* | 4 | -34 | 25
NNC(=O)c1cnn(Cc2ccccc2)c1N | 1.3 | 96 | 96 | 7 | 1 | -11
Cc1[nH]c2ccccc2c1C(=O)CSC(=S)N(C)C1CCCCC1 | 0.99 | 96 | 106 | 8 | -7 | 12
CN1CCN(c2ccc(-c3ccc4ccccc4n3)cc2)CC1 | 0.34 | 9 | 11 | 112* | 95* | -51
CN(C)Cc1c(-c2ccc(Cl)cc2)nc2ccccn12 | 2.9 | 97 | 141* | 9 | -48 | 65
C#CCn1c(=NC(=O)c2cccs2)sc2cccc(OC)c21 | 1.4 | 122 | 122 | -22 | -24 | 16
COc1ccc(C(=O)O/N=C(\N)c2ccccc2)c(OC)c1 | 1.6 | 38 | 68 | 76* | 34* | 188*
Nc1ccc2nc(-c3ccccc3)sc2c1 | 2.1 | 46 | 61 | 64* | 42* | 108
CN(C)c1ccc(/C=N/N=C2/NC(=O)/C(=C/c3ccc([N+](=O)[O-])cc3)S2)cc1 | 0.8 | 73 | 69 | 41 | 35* | 6
O=C1/C(=C\c2ccc3ccccc3c2)CCCc2ccccc21 | 4.8* | 94 | 121 | 6 | -23 | 41
COc1ccccc1NC(=O)N1CCN(C)CC1 | 0.89 | 106 | 102 | -2 | -3 | 0
CCCN=C(C)c1c(-c2ccccc2)[nH]n(-c2nc3ccccc3s2)c1=O | 1.6 | 100 | 108 | 6 | -9 | 27
COCCn1c(SCC(=O)Nc2ccc(Cl)cn2)nnc1-c1ccncc1 | 1.2 | 98 | 100 | 5 | -1 | 11
CC(=O)NC1C(=O)N=C(SCC(=O)Nc2ccc(C(F)(F)F)cc2Cl)NC1=O (stereo not given) | 1 | 96 | 104 | 12 | -4 | 0
O=C(O)CCn1nnc(-c2cccs2)n1 | 1.3 | 97 | 100 | 8 | 0 | -4
CCc1nc2sc3c(c2c(=O)o1)CCCC3 | 0.93 | 105 | 88 | -5 | 10 | 6
COc1ccc(C2CC(c3cccs3)=NN2S(=O)(=O)c2ccc(C)cc2)cc1 (stereo not given) | . | 99 | 91 | 10 | 6 | 9
COC(=O)C1Cc2ccccc2CN1C(=O)CCl (stereo not given) | 1.3 | 98 | 83 | 5 | 17 | -5

Screens from PubChem.
